Reference: ChEMBL document CHEMBL1671757, “In vitro profiling of pramiconazole and in vivo evaluation in Microsporum canis dermatitis and Candida albicans vaginitis laboratory models” (Antimicrob Agents Chemother, 2010)
Active and inactive are the calls of the source. The calls are words filed in the database; no cut-off is given here.

Columns and labels:
[1] = Half life in guinea pig infected with 10^6 CFU Microsporum canis B68128 at 20 mg/kg, po administered 2 hrs before infection for 5 days; format: ADME, organism-based, Cavia porcellus; parameters: dose 20 mg/kg, route oral; settings: in vivo
Trichophyton quinckeanum = experiment: Antifungal activity against 5 x 10^6 CFU/ml Trichophyton quinckeanum B68683 by resazurin based fluorimetry assay; format: functional, organism-based
Method in brief: (§1)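 Isolates were grown on Sabouraud dextrose agar, with stocks of 5×10^6 CFU/ml in RPMI-MOPS plus 10% glycerol kept in liquid nitrogen. Each well held 10^3 CFU in 200 μl RPMI-MOPS with compound dilutions, top concentration 64 μM. After incubation, resazurin was added and fluorescence read (ex 550, em 590 nm). IC50 was relative to untreated controls, as the mean ± SD of five independent repeats.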

Microsporum canis = experiment: Antifungal activity against 5 x 10^6 CFU/ml Microsporum canis B68128 by resazurin based fluorimetry assay; format: functional, organism-based; method in brief: as §1
[2] = Cytotoxicity against human MRC5 cells; format: cell-based
Method in brief: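 Human lung fibroblasts (MRC-5SV40) were tested in parallel with the fungal screens. CC50 is the concentration killing 50% of cells, given as the mean ± SD of five independent repeats.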

[3] = Tmax in guinea pig infected with 10^6 CFU Microsporum canis B68128 at 20 mg/kg, po administered 2 hrs before infection for 5 days; format: ADME, organism-based, Cavia porcellus; parameters: dose 20 mg/kg, route oral; settings: in vivo
[4] = test system: Trichophyton mentagrophytes; experiment: Antifungal activity against 5 x 10^6 CFU/ml Trichophyton mentagrophytes B70554 by resazurin based fluorimetry assay; format: functional, organism-based; method in brief: as §1
[5] = Cmax in plasma of guinea pig infected with 10^6 CFU Microsporum canis B68128 at 20 mg/kg, po administered 2 hrs before infection for 5 days; format: ADME, organism-based, Cavia porcellus; parameters: dose 20 mg/kg, route oral
Candida albicans [6] = experiment: Antifungal activity against 10^7 CFU/ml Candida albicans B2630 infected in vulvovaginitis rat model assessed as fungal burden at 5 mg/kg administered tropically twice daily measured after 3 days; format: functional, organism-based; parameters: dose 5 mg/kg; settings: Vagina
Trichophyton rubrum [7] = experiment: Antifungal activity against 5 x 10^6 CFU/ml Trichophyton rubrum J941704 by resazurin based fluorimetry assay; format: functional, organism-based; method in brief: as §1
Candida albicans [8] = experiment: Antifungal activity against 5 x 10^6 CFU/ml Candida albicans B59163 by resazurin based fluorimetry assay; format: functional, organism-based; method in brief: as §1
Candida albicans [9] = experiment: Antifungal activity against 10^7 CFU/ml Candida albicans B2630 infected in vulvovaginitis rat model assessed as fungal burden at 5 mg/kg, po SID; format: functional, organism-based; parameters: dose 5 mg/kg; settings: Vagina
Method in brief: (§2)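 Intravaginal infection with 10^7 CFU. Oral dosing once daily in PEG200, starting about 2 h before infection, for 5 days. […] Six rats in two experiments.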

Pichia kudriavzevii = experiment: Antifungal activity against 5 x 10^6 CFU/ml Candida krusei B68404 by resazurin based fluorimetry assay; format: functional, organism-based; method in brief: as §1
Nakaseomyces glabratus = experiment: Antifungal activity against 5 x 10^6 CFU/ml Candida glabrata B63155 by resazurin based fluorimetry assay; format: functional, organism-based; method in brief: as §1
Candida albicans [10] = experiment: Antifungal activity against 10^7 CFU/ml Candida albicans B2630 infected in vulvovaginitis rat model assessed as fungal burden at 10 mg/kg, po SID; format: functional, organism-based; parameters: dose 10 mg/kg; settings: Vagina; method in brief: as §2
Candida albicans [11] = experiment: Antifungal activity against 10^7 CFU/ml Candida albicans B2630 infected in vulvovaginitis rat model assessed as fungal burden at 10 mg/kg administered tropically twice daily measured after 3 days; format: functional, organism-based; parameters: dose 10 mg/kg; settings: Vagina
Kluyveromyces marxianus = experiment: Antifungal activity against 5 x 10^6 CFU/ml Candida kefyr B46120 by resazurin based fluorimetry assay; format: functional, organism-based; method in brief: as §1
Candida albicans [12] = experiment: Antifungal activity against 5 x 10^6 CFU/ml Candida albicans B2630 by resazurin based fluorimetry assay; format: functional, organism-based; method in brief: as §1
Trichophyton rubrum [13] = experiment: Antifungal activity against 5 x 10^6 CFU/ml Trichophyton rubrum B68183 by resazurin based fluorimetry assay; format: functional, organism-based; method in brief: as §1
[14] = Cmax in plasma of guinea pig infected with 10^6 CFU Microsporum canis B68128 at 40 mg/kg, po administered 2 hrs before infection for 5 days; format: ADME, organism-based, Cavia porcellus; parameters: dose 40 mg/kg, route oral
[15] = Half life in guinea pig infected with 10^6 CFU Microsporum canis B68128 at 40 mg/kg, po administered 2 hrs before infection for 5 days; format: ADME, organism-based, Cavia porcellus; parameters: dose 40 mg/kg, route oral; settings: in vivo
[16] = Tmax in guinea pig infected with 10^6 CFU Microsporum canis B68128 at 40 mg/kg, po administered 2 hrs before infection for 5 days; format: ADME, organism-based, Cavia porcellus; parameters: dose 40 mg/kg, route oral; settings: in vivo
[17] = Cmax in plasma of guinea pig infected with 10^6 CFU Microsporum canis B68128 at 10 mg/kg, po administered 2 hrs before infection for 5 days; format: ADME, organism-based, Cavia porcellus; parameters: dose 10 mg/kg, route oral
[18] = Tmax in guinea pig infected with 10^6 CFU Microsporum canis B68128 at 10 mg/kg, po administered 2 hrs before infection for 5 days; format: ADME, organism-based, Cavia porcellus; parameters: dose 10 mg/kg, route oral; settings: in vivo
[19] = Half life in guinea pig infected with 10^6 CFU Microsporum canis B68128 at 10 mg/kg, po administered 2 hrs before infection for 5 days; format: ADME, organism-based, Cavia porcellus; parameters: dose 10 mg/kg, route oral; settings: in vivo

`CCC(C)n1ncn(-c2ccc(N3CCN(c4ccc(OCC5COC(Cn6cncn6)(c6ccc(Cl)cc6Cl)O5)cc4)CC3)cc2)c1=O` (stereo not drawn) [ITRACONAZOLE] showed a half-life [1] of 13.9 h, an IC50 (Trichophyton quinckeanum) of 2930 nM and an IC50 (Microsporum canis) of 2020 nM. For the same molecule, the CC50 [2] was 49300 nM, the Tmax [3] was 2 h and the IC50 [4] was 370 nM. The Cmax [5] was 350 ng/mL, the Activity (Candida albicans [6]) was “Active” and the IC50 (Trichophyton rubrum [7]) was 980 nM. For the same molecule, the IC50 (Candida albicans [8]) was 1410 nM, the Activity (Candida albicans [9]) was “Active” and the IC50 (Pichia kudriavzevii) was 4210 nM. For the same molecule, the IC50 (Nakaseomyces glabratus) was 3740 nM, the Activity (Candida albicans [10]) was “Active” and the Activity (Candida albicans [11]) was “Active”. It also gave an IC50 (Kluyveromyces marxianus) of 400 nM, an IC50 (Candida albicans [12]) of 1390 nM and an IC50 (Trichophyton rubrum [13]) of 560 nM.

In the case of `Clc1ccc(COC(Cn2ccnc2)c2ccc(Cl)cc2Cl)c(Cl)c1` (stereo not drawn) [MICONAZOLE], the IC50 (Trichophyton quinckeanum) is reported as 790 nM, the IC50 (Microsporum canis) is reported as 230 nM and the CC50 [2] is reported as 29700 nM. The IC50 [4] was 400 nM, the Activity (Candida albicans [6]) was “Active” and the IC50 (Trichophyton rubrum [7]) was 140 nM. For the same molecule, the IC50 (Candida albicans [8]) was 300 nM, the IC50 (Pichia kudriavzevii) was 1400 nM and the IC50 (Nakaseomyces glabratus) was 120 nM. For the same molecule, the Activity (Candida albicans [11]) was “Active”, the IC50 (Kluyveromyces marxianus) was 30 nM and the IC50 (Candida albicans [12]) was 2500 nM. The IC50 (Trichophyton rubrum [13]) was 330 nM.

Molecule `CC(C)N1CCN(c2ccc(N3CCN(c4ccc(OC[C@H]5OC[C@](Cn6cncn6)(c6ccc(F)cc6F)O5)cc4)CC3)cc2)C1=O` [PRAMICONAZOLE] has an IC50 (Trichophyton quinckeanum) of 1340 nM, an IC50 (Microsporum canis) of 180 nM and a CC50 [2] of 53300 nM. For the same molecule, the IC50 [4] was 150 nM, the Activity (Candida albicans [6]) was “Active” and the IC50 (Trichophyton rubrum [7]) was 190 nM. The Cmax [14] was 180 ng/mL, the IC50 (Candida albicans [8]) was 40 nM and the Activity (Candida albicans [9]) was “Active”. For the same molecule, the half-life [15] was 23 h, the Tmax [16] was 4 h and the IC50 (Pichia kudriavzevii) was 870 nM. The IC50 (Nakaseomyces glabratus) was 650 nM, the Activity (Candida albicans [10]) was “Active” and the Activity (Candida albicans [11]) was “Active”. It also gave an IC50 (Kluyveromyces marxianus) of 130 nM, an IC50 (Candida albicans [12]) of 1830 nM and an IC50 (Trichophyton rubrum [13]) of 350 nM.

`CN(C/C=C/C#CC(C)(C)C)Cc1cccc2ccccc12` [TERBINAFINE] showed an IC50 (Trichophyton quinckeanum) of 10 nM, an IC50 (Microsporum canis) of 100 nM and a CC50 [2] of 63000 nM. The Cmax [17] was 60 ng/mL, the IC50 [4] was 60 nM and the Tmax [18] was 0.7 h. For the same molecule, the IC50 (Trichophyton rubrum [7]) was 30 nM, the half-life [19] was 6.6 h and the IC50 (Candida albicans [8]) was 3570 nM. For the same molecule, the IC50 (Pichia kudriavzevii) was 64000 nM, the IC50 (Nakaseomyces glabratus) was 30700 nM and the IC50 (Kluyveromyces marxianus) was 6330 nM. It also gave an IC50 (Candida albicans [12]) of 64000 nM and an IC50 (Trichophyton rubrum [13]) of 70 nM.
